Results on one molecule are retold here after publication PMC6221542 (Science Advances, 2018).

The subject of assay [1] is methylated H3K9 and H3K27 peptides. Kind of assay: Peptide microarray, chromodomain binding profile. Also noted: species or system human. Conditions: cluster 3 = H3K9 peptides with different PTMs. Put shortly: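 Array of 467 unmodified and modified peptides (desalted, mass-spectrometry checked) printed in triplicate spots on glass slides and probed with chromodomain proteins. Signal intensities converted to z scores per chromodomain using all its intensities: z = (x − mean)/SD. Hierarchical clustering grouped chromodomains into three categories and peptides into six clusters by binding preference.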

Assay [2] concerns H4K20me1. Kind of assay: Peptide microarray, chromodomain binding to H4K20me1. Also noted: species or system human. Conditions: no dsDNA in binding buffer. Put shortly: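 Custom array of 467 unmodified and modified peptides (synthesized, desalted, mass-spec checked), each spotted in triplicate on glass slides. Chromodomain proteins were bound to the printed array and analyzed by a previously described protocol. The CBX1 mutant chromodomain was instead screened on a commercial modified-histone peptide array.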

B1: MS3L1: MS3L1 chromodomain, cloned sequence 29-94 (protein, UniProt Q8N5Y2 29-94, looked up, fragment)
chain: VLYDAKIVDVIVGKDEKGRKIPEYLIHFNGWNRSWDRWAAEDHVLRDTDENRRLQRKLARKAVARL
modifications: chromodomain
For the molecule B1, the “interaction with peptide cluster 3 (in words)” value in assay [1] was “lacked significant interaction with cluster 3”. In addition, the “interaction with H4K20me1 (in words)” value in assay [2] was “did not show interaction with this mark”.
